Assay results taken from ChEMBL document CHEMBL1145564, “Discovery of N-[(3R,5R)-1-azabicyclo[3.2.1]oct-3-yl]furo[2,3-c]pyridine-5-carboxamide as an agonist of the alpha7 nicotinic acetylcholine receptor: in vitro and in vivo activity” (Bioorg Med Chem Lett, 2008).
Calls of active or inactive are those of the source. The calls are words filed in the database; no cut-off is given here.

Columns and labels:
[1] = Metabolic stability in rat liver microsomes assessed as hepatic extraction ratio after 30 mins; assay type: ADME, Microsome
How it was run: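 Rat liver microsome incubation; stability reported as fraction of compound remaining after 30 min relative to t0 concentration.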

[2] = molecular target: Neuronal acetylcholine receptor subunit alpha-7 (Rattus norvegicus, UniProt Q05941); experiment: Displacement of [3H]MLA from alpha-7 nACh receptor in rat brain; assay type: tissue-based
Sequence of Neuronal acetylcholine receptor subunit alpha-7 (Rattus norvegicus, UniProt Q05941) (Q05941 whole entry): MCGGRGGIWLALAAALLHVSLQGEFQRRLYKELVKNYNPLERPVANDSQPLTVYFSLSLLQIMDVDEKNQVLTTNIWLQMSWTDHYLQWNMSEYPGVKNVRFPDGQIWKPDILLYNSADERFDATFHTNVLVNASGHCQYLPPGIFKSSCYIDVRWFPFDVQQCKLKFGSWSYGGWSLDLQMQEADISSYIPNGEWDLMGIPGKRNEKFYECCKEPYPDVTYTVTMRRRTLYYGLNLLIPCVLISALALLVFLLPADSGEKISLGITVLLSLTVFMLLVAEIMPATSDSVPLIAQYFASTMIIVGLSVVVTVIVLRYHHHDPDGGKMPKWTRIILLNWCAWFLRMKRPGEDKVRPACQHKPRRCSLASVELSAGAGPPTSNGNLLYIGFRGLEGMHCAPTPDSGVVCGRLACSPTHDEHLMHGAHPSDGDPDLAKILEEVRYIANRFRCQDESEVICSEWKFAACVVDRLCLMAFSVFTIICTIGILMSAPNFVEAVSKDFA
How it was run: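 Rat brain homogenate binding with [3H]MLA; individual Ki values, mean ± SEM reported when more than 3 measurements.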

[3] = molecular target: T1, Neuronal acetylcholine receptor subunit alpha-7 (Homo sapiens, UniProt P36544); experiment: Agonist activity at alpha7-5HT3 chimera expressed in human SH-EP1 cells by FLIPR assay; assay type: functional, cell-based
Target sequence in this assay (P36544 23-502 limits assumed): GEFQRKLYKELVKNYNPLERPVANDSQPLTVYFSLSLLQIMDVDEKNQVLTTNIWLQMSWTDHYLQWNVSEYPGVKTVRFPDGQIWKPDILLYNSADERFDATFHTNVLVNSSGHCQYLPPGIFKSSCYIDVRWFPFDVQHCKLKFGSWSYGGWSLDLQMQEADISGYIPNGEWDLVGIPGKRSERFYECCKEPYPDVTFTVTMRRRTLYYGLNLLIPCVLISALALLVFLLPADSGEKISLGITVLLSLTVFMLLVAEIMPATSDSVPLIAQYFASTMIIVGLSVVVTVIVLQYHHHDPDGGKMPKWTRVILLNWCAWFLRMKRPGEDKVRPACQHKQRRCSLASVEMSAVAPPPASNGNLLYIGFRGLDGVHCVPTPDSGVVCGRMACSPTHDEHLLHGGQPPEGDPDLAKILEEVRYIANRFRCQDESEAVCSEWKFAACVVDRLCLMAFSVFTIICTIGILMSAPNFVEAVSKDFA

[4] = Apparent permeability from apical to basolateral side in dog MDCK cells; assay type: ADME, cell-based, Canis lupus familiaris
How it was run: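 MDCK monolayer permeability measured apical to basolateral, expressed as Papp (x10^-6 cm/s).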

[5] = Ratio of drug level in brain to plasma in mouse at 10 mg/kg after 5 mins; assay type: ADME, organism-based; parameters: dose 10 mg/kg
How it was run: (§1)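 Mouse brain uptake: brain and plasma concentrations after a 10 mg/kg dose, ratio taken at 5 and 60 min.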

[6] = Ratio of drug level in brain to plasma in mouse at 10 mg/kg after 60 min; assay type: ADME, organism-based; parameters: dose 10 mg/kg; how it was run: as §1
Plasma [7] = experiment: Drug level in rat plasma at 0.1 mg/kg, sc; assay type: ADME, organism-based; parameters: dose 0.1 mg/kg, route subcutaneous; conditions: in vivo
How it was run: (§2)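 Rats given amphetamine 1 mg/kg iv to disrupt gating, then test drug sc (0.01–1.0 mg/kg, n = 6-9). Gating is the conditioning/test EEG field potential ratio from paired tones at 0.5 Hz, monitored 30 min, expressed as % reversal. Brain and plasma levels taken about 37 min post-dose.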

Rattus norvegicus [8] = experiment: Reversal of amphetamine-induced auditory gating deficit in sc dosed rat auditory sensory gating model; assay type: functional; how it was run: as §2
[9] = Oral bioavailability in Sprague-Dawley rat at 5 mg/kg; assay type: ADME, organism-based; conditions: in vivo
How it was run: (§3)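 Sprague-Dawley rats given a single 5.0 mg/kg oral dose; pharmacokinetic parameters derived from plasma.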

[10] = molecular target: T1, Neuronal acetylcholine receptor subunit alpha-7; experiment: Displacement of [3H]MLA from alpha-7 nACh receptor in human IMR32 cells; assay type: cell-based, IMR-32
Target sequence in this assay (P36544 whole entry): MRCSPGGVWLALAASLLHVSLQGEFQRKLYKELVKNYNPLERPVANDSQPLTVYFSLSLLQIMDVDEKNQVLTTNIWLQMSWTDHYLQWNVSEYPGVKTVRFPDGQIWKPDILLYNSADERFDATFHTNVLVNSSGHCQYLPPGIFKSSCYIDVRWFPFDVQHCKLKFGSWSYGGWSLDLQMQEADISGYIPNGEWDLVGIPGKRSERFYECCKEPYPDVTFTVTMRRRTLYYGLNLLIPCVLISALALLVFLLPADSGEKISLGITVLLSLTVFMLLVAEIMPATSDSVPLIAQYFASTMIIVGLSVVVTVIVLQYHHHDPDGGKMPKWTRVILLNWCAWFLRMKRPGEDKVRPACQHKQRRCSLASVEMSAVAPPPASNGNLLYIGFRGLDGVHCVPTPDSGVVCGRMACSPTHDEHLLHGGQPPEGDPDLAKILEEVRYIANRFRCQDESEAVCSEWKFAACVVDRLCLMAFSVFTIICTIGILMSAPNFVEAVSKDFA

Rattus norvegicus [11] = experiment: Volume of distribution at steady state in Sprague-Dawley rat at 5 mg/kg, po; assay type: ADME, organism-based; parameters: dose 5 mg/kg, route oral; conditions: in vivo; how it was run: as §3
[12] = molecular target: T2, 5-hydroxytryptamine receptor 3A (Rattus norvegicus, UniProt P35563); experiment: Binding affinity to rat 5HT3 receptor
T2 sequence (P35563 whole entry): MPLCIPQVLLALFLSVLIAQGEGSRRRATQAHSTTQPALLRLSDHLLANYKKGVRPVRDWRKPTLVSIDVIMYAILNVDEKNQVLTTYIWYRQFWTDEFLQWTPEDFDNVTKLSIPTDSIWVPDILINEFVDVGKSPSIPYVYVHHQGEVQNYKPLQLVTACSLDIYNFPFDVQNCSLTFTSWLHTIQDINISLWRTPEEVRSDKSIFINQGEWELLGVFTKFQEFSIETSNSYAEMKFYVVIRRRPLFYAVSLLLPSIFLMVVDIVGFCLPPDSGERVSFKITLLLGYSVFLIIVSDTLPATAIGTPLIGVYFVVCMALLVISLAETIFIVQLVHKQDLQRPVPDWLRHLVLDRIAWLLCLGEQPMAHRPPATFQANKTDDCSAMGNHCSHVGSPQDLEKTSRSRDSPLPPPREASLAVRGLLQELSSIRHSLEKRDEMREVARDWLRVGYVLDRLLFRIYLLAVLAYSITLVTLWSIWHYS

[13] = Toxicity in dog ECG model assessed as drug level causing no observable adverse effects; assay type: organism-based, Canis lupus familiaris; conditions: in vivo, read-out: Activity
How it was run: (§4)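 Acute dog ECG cardiovascular safety study; no-observable-adverse-effect dose set, with Cmax measured at that dose.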

[14] = Drug level in rat plasma at 0.24 mg/kg, iv after 30 mins; assay type: ADME, organism-based; parameters: dose 0.24 mg/kg, route intravenous
Brain [15] = experiment: Drug level in rat brain at 0.1 mg/kg, sc; assay type: ADME, organism-based; parameters: dose 0.1 mg/kg, route subcutaneous; conditions: in vivo; how it was run: as §2
[16] = Half life in Sprague-Dawley rat at 5 mg/kg, po; assay type: ADME, organism-based; parameters: dose 5 mg/kg, route oral; conditions: in vivo; how it was run: as §3
Plasma [17] = experiment: Drug level in rat plasma at 0.01 mg/kg, sc; assay type: ADME, organism-based; parameters: dose 0.01 mg/kg, route subcutaneous; conditions: in vivo; how it was run: as §2
Plasma [18] = experiment: Drug level in rat plasma at 1 mg/kg, sc; assay type: ADME, organism-based; parameters: dose 1 mg/kg, route subcutaneous; conditions: in vivo; how it was run: as §2
[19] = Drug level in rat plasma at 1 mg/kg, sc twice daily for 6 days; assay type: ADME, organism-based; parameters: dose 1 mg/kg, route subcutaneous
How it was run: (§5)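 Rats dosed sc twice daily for 6 days with drug 1 mg/kg or 0.9% saline vehicle (n = 8). On day 7, amphetamine-induced gating deficit challenged with acute drug 1 mg/kg sc; brain and plasma exposures measured.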

[20] = molecular target: Neuronal acetylcholine receptor; alpha4/beta2 (Rattus norvegicus) (UniProt P09483+P12390); experiment: Displacement of [3H][…] from alpha-4-beta-2 nACh receptor in rat brain at 1 uM; assay type: tissue-based
How it was run: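 Rat brain homogenate binding using [3H][…]; percent block at 1 µM.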

Brain [21] = experiment: Drug level in rat brain at 0.01 mg/kg, sc; assay type: ADME, organism-based; parameters: dose 0.01 mg/kg, route subcutaneous; conditions: in vivo, read-out: Drug uptake; how it was run: as §2
[22] = Cmax in dog ECG model; assay type: ADME, organism-based, Canis lupus familiaris; conditions: in vivo; how it was run: as §4
[23] = molecular target: T3, Muscarinic acetylcholine receptor M1 (Homo sapiens) (UniProt P11229); experiment: Displacement of [3H]pirenzepine from human muscarinic M1 receptor expressed in CHO cells at 10 uM; assay type: cell-based
T3 sequence (whole entry): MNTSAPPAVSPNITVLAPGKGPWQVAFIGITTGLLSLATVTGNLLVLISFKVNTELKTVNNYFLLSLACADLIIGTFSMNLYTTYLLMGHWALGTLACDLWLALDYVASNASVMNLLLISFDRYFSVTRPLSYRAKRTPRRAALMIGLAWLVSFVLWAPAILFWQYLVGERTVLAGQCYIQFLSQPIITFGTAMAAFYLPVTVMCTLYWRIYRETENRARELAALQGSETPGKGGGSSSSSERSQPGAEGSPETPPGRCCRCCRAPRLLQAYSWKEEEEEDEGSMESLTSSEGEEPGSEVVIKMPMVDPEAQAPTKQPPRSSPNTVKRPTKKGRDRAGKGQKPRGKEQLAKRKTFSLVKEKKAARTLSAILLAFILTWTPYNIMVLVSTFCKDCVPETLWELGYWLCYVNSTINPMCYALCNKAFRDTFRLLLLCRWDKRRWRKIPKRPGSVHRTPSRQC
How it was run: (§6)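 Human muscarinic receptors in transfected CHO cells; radioligands [3H]pirenzepine (M1), [3H]AF-DX 384 (M2), [3H]DAMP (M3); percent block at 10 µM.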

[24] = Drug level in rat brain at 1 mg/kg, sc twice daily for 6 days; assay type: ADME, organism-based; parameters: dose 1 mg/kg, route subcutaneous; conditions: read-out: Drug uptake; how it was run: as §5
[25] = molecular target: T4, Muscarinic acetylcholine receptor M2 (Homo sapiens) (UniProt P08172); experiment: Displacement of [3H]AF-DX384 from human muscarinic M2 receptor expressed in CHO cells at 10 uM; assay type: cell-based; how it was run: as §6
T4 sequence (whole entry): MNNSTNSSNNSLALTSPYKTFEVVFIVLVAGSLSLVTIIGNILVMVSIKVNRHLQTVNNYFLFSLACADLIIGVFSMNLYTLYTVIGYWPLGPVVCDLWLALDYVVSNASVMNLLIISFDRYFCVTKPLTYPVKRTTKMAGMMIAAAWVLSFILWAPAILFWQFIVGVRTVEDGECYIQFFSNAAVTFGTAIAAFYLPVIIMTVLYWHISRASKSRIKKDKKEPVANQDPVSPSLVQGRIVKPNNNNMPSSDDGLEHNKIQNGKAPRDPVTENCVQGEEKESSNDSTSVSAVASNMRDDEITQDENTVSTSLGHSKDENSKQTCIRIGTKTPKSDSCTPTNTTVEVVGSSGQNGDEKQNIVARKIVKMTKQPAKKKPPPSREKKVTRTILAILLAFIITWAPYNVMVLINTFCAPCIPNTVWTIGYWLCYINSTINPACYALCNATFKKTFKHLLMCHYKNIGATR

Rattus norvegicus [26] = experiment: Reversal of amphetamine-induced auditory gating deficit in rat at 1 mg/kg, sc twice daily for 6 days; assay type: functional, organism-based; parameters: dose 1 mg/kg; how it was run: as §5
hERG (KCNH2) = hERG (KCNH2) (Homo sapiens, UniProt Q12809); experiment: Inhibition of human ERG expressed in HEK293 cells at 20 uM; assay type: cell-based; conditions: HEK293 cells that express hERG
Sequence of hERG (KCNH2) (Q12809 whole entry): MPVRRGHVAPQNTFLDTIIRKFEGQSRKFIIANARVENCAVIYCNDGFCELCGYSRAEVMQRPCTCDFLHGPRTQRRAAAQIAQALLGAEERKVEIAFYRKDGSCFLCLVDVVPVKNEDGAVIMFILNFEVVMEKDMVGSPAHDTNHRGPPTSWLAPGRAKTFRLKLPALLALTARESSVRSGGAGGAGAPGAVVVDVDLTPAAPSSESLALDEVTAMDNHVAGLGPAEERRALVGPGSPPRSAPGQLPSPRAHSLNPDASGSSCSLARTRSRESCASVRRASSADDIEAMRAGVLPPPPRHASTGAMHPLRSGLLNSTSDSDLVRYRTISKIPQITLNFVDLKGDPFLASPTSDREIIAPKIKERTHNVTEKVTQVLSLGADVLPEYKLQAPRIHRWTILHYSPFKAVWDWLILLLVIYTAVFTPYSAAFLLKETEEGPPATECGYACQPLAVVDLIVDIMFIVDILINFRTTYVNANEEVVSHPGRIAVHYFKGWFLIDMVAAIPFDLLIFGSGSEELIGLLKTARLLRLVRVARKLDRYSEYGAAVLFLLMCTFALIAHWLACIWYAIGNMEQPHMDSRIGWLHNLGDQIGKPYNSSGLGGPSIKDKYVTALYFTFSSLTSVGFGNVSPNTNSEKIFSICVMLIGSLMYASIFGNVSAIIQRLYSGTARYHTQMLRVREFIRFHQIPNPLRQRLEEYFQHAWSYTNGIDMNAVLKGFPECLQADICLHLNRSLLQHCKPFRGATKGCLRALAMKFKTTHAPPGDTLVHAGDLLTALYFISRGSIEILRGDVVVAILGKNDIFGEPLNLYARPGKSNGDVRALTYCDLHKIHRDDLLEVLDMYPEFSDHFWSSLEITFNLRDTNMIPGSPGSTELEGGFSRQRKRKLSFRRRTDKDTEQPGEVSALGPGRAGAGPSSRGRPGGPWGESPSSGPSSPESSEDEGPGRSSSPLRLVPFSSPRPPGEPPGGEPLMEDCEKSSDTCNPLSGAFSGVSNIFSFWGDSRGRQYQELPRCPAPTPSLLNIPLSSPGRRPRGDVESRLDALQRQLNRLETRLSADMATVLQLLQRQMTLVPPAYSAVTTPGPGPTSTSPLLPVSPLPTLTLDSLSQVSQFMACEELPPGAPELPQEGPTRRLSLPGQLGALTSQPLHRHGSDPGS
How it was run: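 Patch-clamp on hERG current (IKr) in HEK cells; percent inhibition at 20 µM; aqueous solubility checked by HPLC in pH 7 buffer.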

Brain [27] = experiment: Drug level in rat brain at 1 mg/kg, sc; assay type: ADME, organism-based; parameters: dose 1 mg/kg, route subcutaneous; conditions: in vivo, read-out: Drug uptake; how it was run: as §2
[28] = molecular target: Muscarinic acetylcholine receptor M3 (Homo sapiens) (UniProt P20309); experiment: Displacement of [3H]DAMP from human muscarinic M3 receptor expressed in CHO cells at 10 uM; assay type: cell-based; how it was run: as §6
Sequence of Muscarinic acetylcholine receptor M3 (Homo sapiens) (P20309 whole entry, looked up): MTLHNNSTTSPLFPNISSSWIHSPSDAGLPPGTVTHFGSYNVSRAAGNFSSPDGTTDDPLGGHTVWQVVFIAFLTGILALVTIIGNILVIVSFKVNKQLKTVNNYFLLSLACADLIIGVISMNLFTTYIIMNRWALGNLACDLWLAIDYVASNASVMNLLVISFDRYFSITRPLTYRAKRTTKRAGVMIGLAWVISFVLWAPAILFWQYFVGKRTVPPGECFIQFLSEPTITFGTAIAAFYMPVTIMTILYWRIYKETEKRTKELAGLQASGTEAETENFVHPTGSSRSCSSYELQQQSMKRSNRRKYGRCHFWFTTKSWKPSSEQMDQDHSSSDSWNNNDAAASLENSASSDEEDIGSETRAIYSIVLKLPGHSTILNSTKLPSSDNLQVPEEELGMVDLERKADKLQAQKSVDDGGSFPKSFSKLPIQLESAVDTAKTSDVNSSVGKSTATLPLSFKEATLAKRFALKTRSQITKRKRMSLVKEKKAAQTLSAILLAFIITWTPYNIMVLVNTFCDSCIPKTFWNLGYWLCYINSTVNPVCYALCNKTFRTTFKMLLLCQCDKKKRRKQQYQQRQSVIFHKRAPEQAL

[29] = Clearance in Sprague-Dawley rat at 5 mg/kg, po; assay type: ADME, organism-based; parameters: dose 5 mg/kg, route oral; conditions: in vivo; how it was run: as §3
[30] = Metabolic stability in human liver microsomes assessed as half life; assay type: ADME, Microsome

O=C(N[C@@H]1C[C@H]2CCN(C2)C1)c1cc2cccn2cn1
hepatic extraction ratio at 0.5 h [1]: 0.86
Ki [2]: 14 nM
EC50 [3]: 129 nM

O=C(N[C@@H]1C[C@H]2CCN(C2)C1)c1ccc2occc2c1
Papp A→B [4]: 3.8 ×10⁻⁶ cm/s
Kp at 5 min [5]: 0.27
hepatic extraction ratio at 0.5 h [1]: < 0.27
Ki [2]: 6.2 nM
EC50 [3]: 81 nM
Kp at 1 h [6]: 1.15

O=C(N[C@@H]1C[C@H]2CCN(C2)C1)c1cc2sccc2cn1
hepatic extraction ratio at 0.5 h [1]: 0.71
Ki [2]: 7 nM
EC50 [3]: 70 nM

O=C(N[C@@H]1C[C@H]2CCN(C2)C1)c1cc2ccoc2cn1
concentration (Plasma [7]): 60 nM
Activity (Rattus norvegicus [8]): Dose-dependent effect
minimal effective dose (Rattus norvegicus [8]; read-out: MED): 0.1 mg/kg
bioavailability [9]: 40%
Papp A→B [4]: 21 ×10⁻⁶ cm/s
Ki [10]: 9 nM
Vdss (Rattus norvegicus [11]): 2.4 L/kg
Ki [12]: 350 nM
NOAEL [13]: 40 mg/kg
Kp at 5 min [5]: 1.52
concentration at 0.5 h [14]: 130 nM
concentration (Brain [15]): 47 nM
half-life [16]: 48 min
concentration (Plasma [17]): 12 nM
Ki [2]: 2.9 nM
concentration (Plasma [18]): 1100 nM
concentration at 144 h [19]: 490 nM
Activity [20]: < 1%
concentration (Brain [21]): 5.3 nM
Cmax [22]: 22000 nM
Activity [23]: 16%
concentration at 144 h [24]: 350 nM
EC50 [3]: 46 nM
Activity [25]: 25%
Activity (Rattus norvegicus [26]): Active
inhibition at 20 µM (hERG (KCNH2)): 25%
concentration (Brain [27]): 1200 nM
Activity [28]: 15%
Kp at 1 h [6]: 1.88
CL/F [29]: 72 mL/min/kg
half-life [30]: > 120 min

O=C(N[C@@H]1C[C@H]2CCN(C2)C1)c1ccc2c(c1)OCCO2
hepatic extraction ratio at 0.5 h [1]: 0.74
Ki [2]: 29 nM
EC50 [3]: 430 nM
